Measurements published in ChEMBL document CHEMBL4431354, “Piperazic acid derivatives inhibit Gli1 in Hedgehog signaling pathway” (Bioorg Med Chem Lett, 2016).
Each block holds one molecule with its values, some of them ahead of it. Calls of active or inactive are those of the source. The rule behind the calls is not given here.

Assays:
Shh Light II [1] = assay: Effect on Smo expression in mouse Shh Light2 cells at 75 to 100 uM after 24 hrs by Western blot analysis; format: functional, cell-based
Shh Light II [2] = assay: Cytotoxicity against mouse Shh Light2 cells up to 150 uM after 40 hrs by MTT assay; format: cell-based
Summary of the method: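 MTT viability in Shh-LIGHT2 cells (NIH-3T3 clone with Gli-dependent firefly and constitutive Renilla luciferase reporters) after 40 h exposure to doses up to 150 μM, under the same conditions as the Hh reporter assay.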

Shh Light II [3] = assay: Cell cycle arrest in mouse Shh Light2 cells assessed as accumulation at S phase at 100 uM after 30 to 48 hrs by propidium iodide staining-based flow cytometry (reference value: 3.6%); format: functional
Shh Light II [4] = assay: Cell cycle arrest in mouse Shh Light2 cells assessed as accumulation at subG0 phase at 30 uM after 30 to 48 hrs by propidium iodide staining-based flow cytometry (reference value: 3.4%); format: functional
Shh Light II [5] = assay: Effect on Ptch1 expression in mouse Shh Light2 cells at 75 to 100 uM after 24 hrs by Western blot analysis; format: functional, cell-based
Shh Light II [6] = assay: Cell cycle arrest in mouse Shh Light2 cells assessed as accumulation at G0/G1 phase at 30 uM after 30 to 48 hrs by propidium iodide staining-based flow cytometry (reference value: 86.2%); format: functional
Shh Light II [7] = assay: Cell cycle arrest in mouse Shh Light2 cells assessed as accumulation at G2/M phase at 100 uM after 30 to 48 hrs by propidium iodide staining-based flow cytometry (reference value: 6.7%); format: functional
Shh Light II [8] = assay: Effect on SuFu expression in mouse Shh Light2 cells at 75 to 100 uM after 24 hrs by Western blot analysis; format: functional, cell-based
Shh Light II [9] = assay: Cell cycle arrest in mouse Shh Light2 cells assessed as accumulation at G0/G1 phase at 100 uM after 30 to 48 hrs by propidium iodide staining-based flow cytometry (reference value: 86.2%); format: functional
[10] = target: T1, Zinc finger protein GLI1 (Homo sapiens) (UniProt P08151); assay: Inhibition of Gli1 (unknown origin) expression in mouse Shh Light2 cells at 1 to 100 uM by Western blot analysis; format: cell-based
T1 sequence (whole entry): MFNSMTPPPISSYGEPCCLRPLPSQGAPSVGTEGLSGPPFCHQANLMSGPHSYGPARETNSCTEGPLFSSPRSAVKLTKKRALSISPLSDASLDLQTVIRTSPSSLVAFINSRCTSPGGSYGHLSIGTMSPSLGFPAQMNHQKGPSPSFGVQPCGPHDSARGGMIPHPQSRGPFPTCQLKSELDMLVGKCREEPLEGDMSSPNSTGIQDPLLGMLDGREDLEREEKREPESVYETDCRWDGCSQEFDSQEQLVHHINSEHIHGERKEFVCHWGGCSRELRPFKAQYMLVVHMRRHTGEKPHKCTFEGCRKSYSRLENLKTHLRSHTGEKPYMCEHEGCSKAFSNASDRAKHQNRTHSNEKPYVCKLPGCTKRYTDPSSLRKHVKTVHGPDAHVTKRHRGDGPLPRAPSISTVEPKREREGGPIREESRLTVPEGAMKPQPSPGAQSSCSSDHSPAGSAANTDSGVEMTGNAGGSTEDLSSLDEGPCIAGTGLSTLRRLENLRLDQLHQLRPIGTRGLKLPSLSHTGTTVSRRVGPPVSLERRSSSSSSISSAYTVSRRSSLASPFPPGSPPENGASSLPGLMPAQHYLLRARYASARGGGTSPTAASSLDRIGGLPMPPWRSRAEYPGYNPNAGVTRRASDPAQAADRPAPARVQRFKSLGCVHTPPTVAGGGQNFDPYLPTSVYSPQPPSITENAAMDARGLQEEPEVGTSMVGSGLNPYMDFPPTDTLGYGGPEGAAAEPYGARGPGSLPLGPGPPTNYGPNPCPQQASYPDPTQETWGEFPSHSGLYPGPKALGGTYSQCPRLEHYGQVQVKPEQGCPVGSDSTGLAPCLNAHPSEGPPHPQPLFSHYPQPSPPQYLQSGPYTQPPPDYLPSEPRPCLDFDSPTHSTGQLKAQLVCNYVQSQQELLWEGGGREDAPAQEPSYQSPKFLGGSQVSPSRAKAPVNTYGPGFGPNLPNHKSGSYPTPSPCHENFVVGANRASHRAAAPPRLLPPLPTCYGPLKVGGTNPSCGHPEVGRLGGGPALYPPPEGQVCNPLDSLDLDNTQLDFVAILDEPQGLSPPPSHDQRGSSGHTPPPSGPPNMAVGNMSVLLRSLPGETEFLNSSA
Summary of the method: (§1)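 Gli1 protein immunoblotted in Shh-N-stimulated Shh-LIGHT2 cells after treatment with varying doses or 100 µM compound; GAPDH loading control; Shh-N-stimulated DMSO-treated cells as control; cyclopamine 10 µM positive control.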

[11] = target: T1, Zinc finger protein GLI1 (Homo sapiens); assay: Inhibition of Shh-N-induced Gli1 (unknown origin) expressed in mouse Shh Light2 cells assessed as Gli1-mediated mediated transcription at 50 uM incubated for 30 hrs by firefly luciferase assay; format: cell-based
Summary of the method: (§2)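 Shh-LIGHT2 cells (NIH-3T3 clone stably carrying Gli-dependent firefly and constitutive Renilla luciferase) treated 30 h with graded compound concentrations in Shh-N conditioned medium; firefly luminescence read as percent inhibition versus Shh-N-stimulated DMSO control. Cyclopamine 10 µM positive control. Three independent experiments in triplicate, mean ± SD.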

Shh Light II [12] = assay: Cell cycle arrest in mouse Shh Light2 cells assessed as accumulation at G2/M phase at 30 uM after 30 to 48 hrs by propidium iodide staining-based flow cytometry (reference value: 6.7%); format: functional
Shh Light II [13] = assay: Cell cycle arrest in mouse Shh Light2 cells assessed as accumulation at subG0 phase at 100 uM after 30 to 48 hrs by propidium iodide staining-based flow cytometry (reference value: 3.4%); format: functional
Shh Light II [14] = assay: Cell cycle arrest in mouse Shh Light2 cells assessed as accumulation at S phase at 30 uM after 30 to 48 hrs by propidium iodide staining-based flow cytometry (reference value: 3.6%); format: functional
Shh Light II [15] = assay: Effect on SHH expression in mouse Shh Light2 cells at 75 to 100 uM after 24 hrs by Western blot analysis; format: functional, cell-based
[16] = target: T1, Zinc finger protein GLI1 (Homo sapiens); assay: Inhibition of Gli1 (unknown origin) expression in mouse Shh Light2 cells at 100 uM by Western blot analysis; format: cell-based; summary of the method: as §1
Shh Light II [17] = assay: Effect on SHH expression in mouse Shh Light2 cells at 25 to 50 uM after 24 hrs by Western blot analysis; format: functional, cell-based
Summary of the method: (§3)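 Shh-LIGHT2 cells treated 24 h, then SHH and SuFu protein levels assessed by western blotting.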

Mus musculus = species: Mus musculus; conditions: 0.5 to 50 uM
Shh Light II [18] = assay: Effect on Ptch1 expression in mouse Shh Light2 cells at 25 to 50 uM after 24 hrs by Western blot analysis; format: functional, cell-based
Shh Light II [19] = assay: Effect on SuFu expression in mouse Shh Light2 cells at 25 to 50 uM after 24 hrs by Western blot analysis; format: functional, cell-based; summary of the method: as §3
Shh Light II [20] = assay: Cell cycle arrest in mouse Shh Light2 cells assessed as accumulation at G2/M phase at 10 uM after 30 to 48 hrs by propidium iodide staining-based flow cytometry (reference value: 6.7%); format: functional
Shh Light II [21] = assay: Cell cycle arrest in mouse Shh Light2 cells assessed as accumulation at G0/G1 phase at 10 uM after 30 to 48 hrs by propidium iodide staining-based flow cytometry (reference value: 86.2%); format: functional
Shh Light II [22] = assay: Cell cycle arrest in mouse Shh Light2 cells assessed as accumulation at subG0 phase at 10 uM after 30 to 48 hrs by propidium iodide staining-based flow cytometry (reference value: 3.4%); format: functional
Shh Light II [23] = assay: Cell cycle arrest in mouse Shh Light2 cells assessed as accumulation at S phase at 10 uM after 30 to 48 hrs by propidium iodide staining-based flow cytometry (reference value: 3.6%); format: functional
[24] = target: T1, Zinc finger protein GLI1 (Homo sapiens); assay: Inhibition of Shh-N-induced Gli1 (unknown origin) expressed in mouse Shh Light2 cells assessed as Gli1-mediated mediated transcription up to 50 uM incubated for 30 hrs by firefly luciferase assay; format: cell-based; summary of the method: as §2

Structure (SMILES): COC(=O)C1CCCCNN1 (configuration not stated)
inhibition [16]: inactive
inhibition [11]: inactive

Structure (SMILES): CN(C)C(=O)C1CCCNN1 (configuration not stated)
Activity (Shh Light II [2]): Non-Toxic
Activity (Shh Light II [17]): inactive
inhibition (Mus musculus): inactive
Activity (Shh Light II [18]): inactive
Activity (Shh Light II [19]): inactive

Structure (SMILES): NC(=O)C1CCCNN1 (configuration not stated)
Activity (Shh Light II [2]): Non-Toxic
Activity (Shh Light II [17]): inactive
inhibition (Mus musculus): inactive
Activity (Shh Light II [18]): inactive
Activity (Shh Light II [19]): inactive

Structure (SMILES): COC(=O)C1CCCNN1 (configuration not stated)
inhibition [16]: inactive
inhibition [11]: inactive

Structure (SMILES): CC1=C2C[C@H]3[C@@H](CC=C4C[C@@H](O)CC[C@@]43C)[C@@H]2CC[C@]12O[C@@H]1C[C@H](C)CN[C@H]1[C@H]2C [CYCLOPAMINE]
Activity (Shh Light II [20]): 7.7%
Activity (Shh Light II [21]): 84.1%
Activity (Shh Light II [22]): 3.2%
Activity (Shh Light II [23]): 4.7%

Now from value to molecule, other results behind:

inhibition [10]: Dose-dependent effect
inhibition [11]: < 50%
Structure (SMILES): O=C(O)C1CCCNN1 (configuration not stated)
Activity (Shh Light II [1]): inactive
Activity (Shh Light II [2]): Non-Toxic
Activity (Shh Light II [3]): 4.9%
Activity (Shh Light II [4]): 4.7%
Activity (Shh Light II [5]): inactive
Activity (Shh Light II [6]): 82.9%
Activity (Shh Light II [7]): 8.3%
Activity (Shh Light II [8]): inactive
Activity (Shh Light II [9]): 81.3%
Activity (Shh Light II [12]): 7.8%
Activity (Shh Light II [13]): 5.2%
Activity (Shh Light II [14]): 4.4%
Activity (Shh Light II [15]): inactive

inhibition [16]: inactive
inhibition [11]: inactive
Structure (SMILES): O=C(O)C1CCCCNN1 (configuration not stated)

inhibition [24]: inactive
inhibition [10]: inactive
Structure (SMILES): O=C(O)C1CCCCN1 (configuration not stated)
